# Experimental data reported in the EternaBench riboswitch data.
# Tested on: MS2 coat protein
# Test: apparent Kd, MS2 coat protein; higher = weaker binding; RNA-MaP array; FMN 200 µM where present
# Procedure, shortened: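 SNAP-549-labelled MS2 coat protein, doubled from 0.7 or 1.5 nM to 3 µM, was titrated over designs transcribed by stalled E. coli RNA polymerase on Illumina sequencing-chip clusters. Titrations were run without and then with constant ligand in 100 mM Tris-HCl pH 7.5, 80 mM KCl, 4 mM MgCl2, BSA, DTT, yeast tRNA and Tween-20. The apparent Kd is the median of filtered per-cluster fits to green signal normalised to red-channel RNA signal and control-cluster median Fmax.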
# [1] = designed as: OFF switch for flavin mononucleotide, no ligand
# [2] = ligand present: flavin mononucleotide, designed as: OFF switch for flavin mononucleotide
# [3] = designed as: ON switch for flavin mononucleotide, no ligand
# [4] = ligand present: flavin mononucleotide, designed as: ON switch for flavin mononucleotide
Sequence,apparent Kd [1],apparent Kd [2],apparent Kd [3],apparent Kd [4]
AGCAUGUGAGGAUAUGCGGACUCCGGUAAAGCUGGAGUCCAGUAGAAGGCACAUGAGGAUCACCCAUGUGAUAA,85.6 nM,106 nM,–,–
AGCCUACAUGAGGAUCACCCAUGUCAGGAUAUCUCGCGACAUGUCAAGUUCACGUUGCAGAGAAGGGACUCGGG,56.6 nM,63.6 nM,–,–
AGCCUUAGAGGAUAUACAUGAUCCUCCAUCGCGAAAGGGCUACAUGAGGAUCACCCAUGUAGAAGGCUGAGGGA,20.1 nM,33.6 nM,–,–
AGCGAGAUAGGCGAGGAUAUGCUUUUUUGCACAUGAGGAUCACCCAUGUCUUUGUUUUUUGUUUUGCAGAAGGCGCAUUCUCUUU,–,–,18.9 nM,41.2 nM
AGCGAGCUAGGAUAUACAUGAGGAUCACCCAUGUCUUUUUAGUACUACGGUGGAAGAUGUAGAAGGAGUGAGAA,95.1 nM,68.3 nM,–,–
AGCGGAUUGUAGAAGGGUGACAUGAGGAUCACCCAUGUUCAAAUGCGAUUUUCGGUAAUUGAUCCACAGGAUAUACUGUCCGAG,–,–,976 nM,427 nM
AGCGGCGCAGACCACCGCAAAACCAGAAGGACAUGAGGAUCACCCAUGUAACAAAACAGGGCAAUGUAGGAUAUGGCAAACCCA,11.1 nM,12.6 nM,–,–
AGCGUGUAAGGAUAUACGUCGGAUAGCGAAUGCUGUCCCUAGUAGAAGGUACAUGAGGAUCACCCAUGUGUCCA,23.3 nM,70.1 nM,–,–
AGCUACGUUUCGUAGCAGCUAGGUGAGGAUAUCCACUCGACAUGAGGAUCACCCAUGUAAACAUGGGAGAAGGCGCCUAGAAAG,–,–,84.9 nM,10.6 nM
AGCUACGUUUCGUAGCAGUGUCAUCGAGAAGGCCCUUACAUGACAACAUGAGGAUCACCCAUGUGGGAGGAUAUCGAUGAUACA,–,–,11.4 nM,8.98 nM
AGCUACGUUUCGUAGCAGUGUCAUCGAGAAGGCCUCAUUACAUGAGGAUCACCCAUGUGGACAUGGGAGGAUAUCGAUGAUACA,–,–,487 nM,212 nM
AGCUAGGCAGGAUAUACGUAAAUGUCGAAAGACGUAUUGGGACAUGAGGAUCACCCAUGUAGAAGGGCCUAGCA,31.6 nM,165 nM,–,–
AGCUAGUCAGGAUAUACGAACACCUCAAAAGAGGUGAAGGGACAUGAGGAUCACCCAUGUAGAAGGGACUAGCA,33.1 nM,112 nM,–,–
AGCUAGUCAGGAUAUACGUGCAUGUCAAAAGACGUGAAGGGACAUGAGGAUCACCCAUGUAGAAGGGACUAGCA,54.5 nM,231 nM,–,–
AGCUAGUGAGGAUAUACAAGAAUAUAAACGAACAUAAAGGGACAUGAGGAUCACCCAUGUAGAAGGCACUAGCA,37.6 nM,243 nM,–,–
AGCUCGUACACAGGAUAUCCGUUGCUGCGCACUGGAGAAGGGUGACAUCCGCACAUGAGGAUCACCCAUGUACCGGGACAAUAU,–,–,282 nM,640 nM
AGCUGGAGAGGAUAUACGUAGGAAAAAAAAGUCUGAUCACUACAUGAGGAUCACCCAUGUAGAAGGCUCUGGCA,21.2 nM,62.2 nM,–,–
AGCUGUGGCAGAGGAUAUACUACUAUAAUCCAUUGCAAAUAGCGAUGGACAUGAGGAUCACCCAUGUAGAAGGCUGUCUCAGCA,38.9 nM,153 nM,–,–
AGCUGUGGCCGAGGAUAUCUAACCUUCAUAACCGAAAUAUAAUCGGACAUGAGGAUCACCCAUGUAGAGAAGGCGGUCUCAGCA,18.2 nM,191 nM,–,–
AGCUGUGGCCGAGGAUAUCUAAUAUCUCAAACCGAAAUAUAAUCGGACAUGAGGAUCACCCAUGUAGAGAAGGCGGUCUCAGCA,31.1 nM,85 nM,–,–
AGGAAGUCAGGAUAUGCUGCUCGUCACUUGCGUGAUGAGUAGCAGAAGGGACAUGAGGAUCACCCAUGUAAAGA,51.1 nM,65.1 nM,–,–

Sequence,apparent Kd [1],apparent Kd [2],apparent Kd [3],apparent Kd [4]
AGGAAGUGAGGAUAUGCAGUGGCUUGUAGACGCAAGCACUUGUAGAAGGCACAUGAGGAUCACCCAUGUUUAAA,30.8 nM,37.3 nM,–,–
AGGACCAAAACAUCUACAUGAGGAUCACCCAUGUAUCGUAUGCAGGAUAUCCAUGGGUGGGCAGAGGAGAAGGGCAUUAAAAGA,–,–,61.6 nM,124 nM
AGGAGACAUGAGGAUCACCCAUGUGCGAGGUGAAGAGGAUAUAGAAGAAGAAGAAAGAAACUAGAAGGCUUAAAAA,–,–,220 nM,244 nM
AGGCGACAUGAGGAUCACCCAUGUGAGGAUAUCGAACUCUACUGUUGUGAGAGUAAGGCGAGAAGGCACACAGU,22.7 nM,25.3 nM,–,–
AGGCGGGUAGGAUAUGCGUACUUACGGGAAAGCUGAAUGGUACAUGAGGAUCACCCAUGUAGAAGGGCUCUGAA,18.3 nM,27 nM,–,–
AGGUACAUGAGGAUCACCCAUGUAAGAGACCUCAUGCGAUGUAGAAGGAUAAUCCGAGAAGAGGUAUAGGAUAUACAUGAGAAA,177 nM,149 nM,–,–
AGUAACAGAGGAUAUACUAUUUUAUGUGUUUGUUAUUUUAAACAUGAGGAUCACCCAUGUAGAAGGCUGAAUGA,28.4 nM,29.1 nM,–,–
AGUAACAGAGGAUAUACUGUUUUAUGUGUUUAUUAUUUUAAACAUGAGGAUCACCCAUGUAGAAGGCUGAAUAA,49.7 nM,40.4 nM,–,–
AGUAAGAUGCAGAAGGUGUCAGCGAGAGCUACGACAUGAGGAUCACCCAUGUACUAGUGAGAGUACAAGGAUAUGCAUCUUACA,–,–,76.3 nM,8.54 nM
AGUACUACAGGAUAUACAUGAGUGAUACUCAUAUACCUUCUACAUGAGGAUCACCCAUGUAGAAGGGUAGUACA,15.3 nM,12.5 nM,–,–
AGUAGAUCAGGAUAUACAUAAAUGAUAAUUAUGUACCUUCUACAUGAGGAUCACCCAUGUAGAAGGGAUCUACA,13.1 nM,11.9 nM,–,–
AGUAGAUCAGGAUAUACAUGAAAGAUCAAAAUGUCACUACUACAUGAGGAUCACCCAUGUAGAAGGGAUCUACA,52.9 nM,36.7 nM,–,–
AGUAGAUCAGGAUAUACGUAAAUGGUAAUUAUGUAACUUAUACAUGAGGAUCACCCAUGUAGAAGGGAUCUACA,19.4 nM,51.9 nM,–,–
AGUAGUUUAACAUGAGGAUCACCCAUGUAUCUAUCUGUAACCUAGGAUAUGGACGUUGUAUUUAACCAGAAGGAGGAUCGUUUA,–,–,28.5 nM,17 nM
AGUAUGCACGCAGGAUAUACAUGAGGAUCACCCAUGUGGAACAGUGUAGUAUUAGUUGAUCCUCAGUAGAAGGGCGGUCGAAAU,82.5 nM,55.6 nM,–,–
AGUCAUACAGGAUAUACAUGAGGAUCACCCAUGUAUAUCCAAAAUGGGUGAUCCUCAUGUAGAAGGGUAUGACA,10.3 nM,10.5 nM,–,–
AGUCGGAGCAGAGGAUAUACAUGAGGAUCACCCAUGUAAAUGGAAUAAGCCUGGAAACAGGCAAUGUAGAAGGCUGCUCCGACA,75 nM,716 nM,–,–
AGUCGGAGCAGAGGAUAUACAUGAGGAUCACCCAUGUAAUAAAGUGAAGCUUGGAAACAGGCAAUGUAGAAGGCUGCUCCGACA,11.3 nM,68.6 nM,–,–
AGUCGGAGCAGAGGAUAUAUACAUGAGGAUCACCCAUGUAAAGAUCAAAGCAGGAAACUGCAAGUAUAGAAGGCUGCUCCGACA,108 nM,231 nM,–,–
AGUCGGCGAGGAUAUACAUGAGGAUCACCCAUGUGAUAUAGUGCACGCGUACGUGUACGUAGAAGGCGCUGACA,13.3 nM,40.1 nM,–,–
AGUCGGUUCUUUUAACAUGAGGAUCACCCAUGUAUUUGCAACUAGGAUAUCGAUAAUUAUUUCGUCGAGAAGGAGUAUACAUAA,24.2 nM,38.5 nM,–,–
